Drawing on ChEMBL document CHEMBL1122064, “Synthesis and biological evaluation of 17-[131I]iodo-9-telluraheptadecanoic acid, a potential imaging agent” (J Med Chem, 1982), this text covers Distribution of radioactivity for one molecule.

Data set [1] deals with Rattus norvegicus. The data set is described as follows: Distribution of radioactivity in blood of Fischer 344 female rat after 5 min of intravenous administration. Format: ADME, organism-based. The following applies: in vivo. The gist of the method:
(§1)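 In female Fischer 344 rats, each animal received about 2.5 µCi of the 123mTe-labelled fatty acid (sp act. ~16 mCi/mmol) in 6% bovine serum albumin through a lateral tail vein. Four rats were used per time point. Excised organs were rinsed, blotted, weighed and counted on a Ge(Li) analyzer. Results are mean (range) % injected dose per gram.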

The test system of data set [2] is Rattus norvegicus. Kind of data set: Distribution of radioactivity in heart of Fischer 344 female rat after 60 min of intravenous administration. The class given is ADME, organism-based. Conditions: in vivo, 1 h.
Data set [3] concerns Rattus norvegicus. The data set is described as follows: Distribution of radioactivity in lungs of Fischer 344 female rat after 30 min of intravenous administration. Conditions: in vivo, 0.5 h. The class given is ADME, organism-based, Lung. In outline: (§2)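 Female Fischer 344 rats, 10-12 weeks, 170-200 g, fed ad libitum. The labelled fatty acid was given in 6% bovine serum albumin via a lateral tail vein under ether anaesthesia. Rats were killed by CO2 anaesthesia and cervical fracture; organs were excised, rinsed, blotted, weighed and counted by Ge(Li) analyzer. Results are mean percent injected dose/g with range.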

Data set [4] relates to Rattus norvegicus. The data set is described as follows: Distribution of radioactivity in heart of Fischer 344 female rat after 5 min of intravenous administration. Format: ADME, organism-based. The following applies: in vivo. The gist of the method: as §1
Data set [5] concerns Rattus norvegicus. The data set is described as follows: Distribution of radioactivity in liver of Fischer 344 female rat after 5 min of intravenous administration. Format: ADME, organism-based. Conditions: in vivo. The gist of the method: (§3)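 Tracer was the 123mTe-labelled fatty acid, about 2.5 μCi per rat (sp act. ~16 mCi/mmol), given in 6% bovine serum albumin into a lateral tail vein. Female Fischer 344 rats, 10-12 weeks, 170-200 g, four per time point. Excised organs were rinsed, blotted and weighed, then counted by Ge(Li) analyzer, with mean percent injected dose/g and range reported.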

Data set [6] concerns Rattus norvegicus. The data set is described as follows: Distribution of radioactivity in kidneys of Fischer 344 female rat after 30 min of intravenous administration. Format: ADME, organism-based, Kidney. Conditions: in vivo, 0.5 h.
For data set [7], the system named is Rattus norvegicus. The data set is described as follows: Distribution of radioactivity in liver of Fischer 344 female rat after 30 min of intravenous administration. The following applies: in vivo, 0.5 h. Format: ADME, organism-based. The gist of the method: as §2
Data set [8] deals with Rattus norvegicus. Kind of data set: Distribution of radioactivity in kidneys of Fischer 344 female rat after 5 min of intravenous administration. Format: ADME, organism-based, Kidney. The following applies: in vivo. The gist of the method: as §1
The subject of data set [9] is Rattus norvegicus. Kind of data set: Distribution of radioactivity in kidneys of Fischer 344 female rat after 60 min of intravenous administration. The class given is ADME, organism-based, Kidney. Conditions: in vivo, 1 h.
The test system of data set [10] is Rattus norvegicus. Kind of data set: Distribution of radioactivity in blood of Fischer 344 female rat after 60 min of intravenous administration. Format: ADME, organism-based. Conditions: in vivo, 1 h.
The subject of data set [11] is Rattus norvegicus. The data set is described as follows: Distribution of radioactivity in heart of Fischer 344 female rat after 30 min of intravenous administration. The class given is ADME, organism-based. The following applies: in vivo, 0.5 h.
The test system of data set [12] is Rattus norvegicus. The data set is described as follows: Distribution of radioactivity in lungs of Fischer 344 female rat after 60 min of intravenous administration. The following applies: in vivo, 1 h. The class given is ADME, organism-based, Lung. The gist of the method:
as §2

Data set [13] deals with Rattus norvegicus. The data set is described as follows: Distribution of radioactivity in lungs of Fischer 344 female rat after 5 min of intravenous administration. Conditions: in vivo. Format: ADME, organism-based, Lung. The gist of the method:
as §3

Data set [14] concerns Rattus norvegicus. The data set is described as follows: Distribution of radioactivity in blood of Fischer 344 female rat after 30 min of intravenous administration. Format: ADME, organism-based. The following applies: in vivo, 0.5 h.
The test system of data set [15] is Rattus norvegicus. The data set is described as follows: Distribution of radioactivity in liver of Fischer 344 female rat after 60 min of intravenous administration. Format: ADME, organism-based. Conditions: in vivo, 1 h. In outline: as §2

As to `O=C(O)CCCCCCCC[123Te]CCCCCCCCI`, the Distribution of radioactivity stood at 0.13 dose g-1 with Rattus norvegicus [1]; 1.58 dose g-1 in the data set with Rattus norvegicus [2]; 0.62 dose g-1 in the data set with Rattus norvegicus [3]; 1.38 dose g-1 in the data set with Rattus norvegicus [4]; 3.33 dose g-1 with Rattus norvegicus [5]; 1.05 dose g-1 in the data set on Rattus norvegicus [6]. In addition, the Distribution of radioactivity in the data set with Rattus norvegicus [7] is reported as 2.11 dose g-1; in the data set with Rattus norvegicus [8], 1.17 dose g-1; in the data set on Rattus norvegicus [9], 0.99 dose g-1; with Rattus norvegicus [10], 0.25 dose g-1; in the data set with Rattus norvegicus [11] it was 2.24 dose g-1; in the data set with Rattus norvegicus [12] it was 0.56 dose g-1. In addition, the values for the Distribution of radioactivity in the data set on Rattus norvegicus [13], in the data set with Rattus norvegicus [14] and with Rattus norvegicus [15] were 0.67 dose g-1, 0.36 dose g-1 and 1.65 dose g-1, respectively.
